In ChEMBL document CHEMBL1145009 (J Med Chem, 2003):

Key:
[1] = target: T1, Gonadotropin-releasing hormone receptor (Homo sapiens, UniProt P30968); test: Antagonist concentration required to inhibit specific binding of [125I]leuprorelin to human luteinizing releasing hormone receptor in cloned chinese hamster ovary (CHO) cells.; assay type: cell-based
T1 sequence (P30968 whole entry): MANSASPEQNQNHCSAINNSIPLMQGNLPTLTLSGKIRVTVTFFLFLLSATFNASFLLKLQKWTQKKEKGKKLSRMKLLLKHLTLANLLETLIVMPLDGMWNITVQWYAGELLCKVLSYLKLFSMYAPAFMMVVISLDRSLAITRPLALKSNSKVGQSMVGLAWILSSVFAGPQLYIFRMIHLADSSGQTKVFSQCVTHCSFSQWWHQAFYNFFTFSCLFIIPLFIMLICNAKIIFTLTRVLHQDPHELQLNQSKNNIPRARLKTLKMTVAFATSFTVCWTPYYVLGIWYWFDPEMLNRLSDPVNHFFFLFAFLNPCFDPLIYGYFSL

[2] = Tested for oral absorption in Cynomolgus Monkey at the dose of 10 mg/kg, activity expressed as Cmax; assay type: ADME, organism-based, Macaca fascicularis; parameters: dose 10 mg/kg, route oral; details: in vivo
How it was run: (§1)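 Single oral dose of 10 mg/kg as suspension in 0.5% methylcellulose to female cynomolgus monkeys (4–8 years, n = 3). Forearm-vein heparin plasma taken at 1, 3 and 6 h, deproteinized with 5% acetonitrile/0.05% TFA, compound measured by reverse-phase HPLC with UV detection at 320 nm.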

[3] = Tested for oral absorption in Cynomolgus Monkey at the dose of 10 mg/kg, activity expressed as Tmax (time required for Cmax); assay type: ADME, organism-based, Macaca fascicularis; parameters: dose 10 mg/kg, route oral; details: in vivo; how it was run: as §1
Cynomolgus monkey = test: (§2) Tested for oral absorption in Cynomolgus Monkey at the dose of 10 mg/kg, activity expressed as area under curve (AUC); assay type: ADME, organism-based, Macaca fascicularis; parameters: dose 10 mg/kg, route oral; details: in vivo; how it was run: as §1
[4] = as §2; assay type: ADME, organism-based, Macaca fascicularis; parameters: dose 10 mg/kg, route oral; details: in vivo; how it was run: as §1
[5] = Tested for plasma LH concentration in Castarted male Cynomolgus monkeys for oral administration at the dose of 10 mg/kg after 2 h; assay type: functional, Cercopithecidae
How it was run: (§3)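 Male cynomolgus monkeys (4–9 years), castrated more than 6 months earlier and chair-restrained, given 10 mg/kg orally (3 mL/kg, n = 3) in 0.5% methylcellulose with 1.2% citric acid; vehicle group n = 3. Femoral-vein heparin plasma taken at 0–48 h; LH measured by mouse testicular cell bioassay. Mean ± SEM, also as % of 0 h value.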

[6] = Tested for plasma LH concentration in Castarted male Cynomolgus monkeys for oral administration at the dose of 30 mg/kg after 2 h; assay type: functional, Cercopithecidae
How it was run: (§4)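 Castrated (more than 6 months) male cynomolgus monkeys aged 4–9 years, chair-restrained, dosed orally at 30 mg/kg (3 mL/kg, n = 3) as suspension in 0.5% methylcellulose/1.2% citric acid; vehicle controls n = 3. Plasma LH from femoral-vein samples through 48 h, assayed by bioassay with mouse testicular cells; mean ± SEM and % of pretreatment.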

[7] = Tested for plasma LH concentration in Castarted male Cynomolgus monkeys for oral administration at the dose of 10 mg/kg after 48 h; assay type: functional, Cercopithecidae; how it was run: as §3
[8] = Tested for plasma LH concentration in Castarted male Cynomolgus monkeys for oral administration at the dose of 30 mg/kg after 24 h; assay type: functional, Cercopithecidae; how it was run: as §4
[9] = Tested for plasma LH concentration in Castarted male Cynomolgus monkeys for oral administration at the dose of 30 mg/kg after 48 h; assay type: functional, Cercopithecidae; how it was run: as §4
[10] = Tested for plasma LH concentration in Castarted male Cynomolgus monkeys for oral administration at the dose of 30 mg/kg after 0 h; assay type: functional, Cercopithecidae; how it was run: as §4
[11] = Tested for plasma LH concentration in Castarted male Cynomolgus monkeys for oral administration at the dose of 10 mg/kg after 4 h; assay type: functional, Cercopithecidae; how it was run: as §3
[12] = Tested for plasma LH concentration in Castarted male Cynomolgus monkeys for oral administration at the dose of 10 mg/kg after 0 h; assay type: functional, Cercopithecidae; how it was run: as §3
[13] = Tested for plasma LH concentration in Castarted male Cynomolgus monkeys for oral administration at the dose of 10 mg/kg after 24 h; assay type: functional, Cercopithecidae; how it was run: as §3
[14] = Tested for plasma LH concentration in Castarted male Cynomolgus monkeys for oral administration at the dose of 30 mg/kg after 4 h; assay type: functional, Cercopithecidae; how it was run: as §4
[15] = Tested for plasma LH concentration in Castarted male Cynomolgus monkeys for oral administration at the dose of 30 mg/kg after 8 h; assay type: functional, Cercopithecidae; how it was run: as §4
[16] = Tested for plasma LH concentration in Castarted male Cynomolgus monkeys for oral administration at the dose of 10 mg/kg after 8 h; assay type: functional, Cercopithecidae; how it was run: as §3

Structure (SMILES) | IC50 [1] | further results
CCC(=O)Nc1ccc(-c2sc3c(c2CN(C)Cc2ccccc2)c(=O)n(-c2cccc(OC)c2)c(=O)n3Cc2c(F)cccc2F)cc1 | 0.2 nM | 
CNC(=O)Nc1ccc(-c2sc3c(c2CN(C)Cc2ccccc2)c(=O)n(-c2ccccc2)c(=O)n3Cc2c(F)cccc2F)cc1 | 0.1 nM | 
CCC(=O)Nc1ccc(-c2sc3c(c2CN(C)Cc2ccccc2)c(=O)n(-c2ccccc2)c(=O)n3Cc2c(F)cccc2F)cc1 |  | Cmax [2]: 630 nM; Tmax [3]: 3 h; AUC (Cynomolgus monkey): 2.5 µM·h
CCC(=O)N(C)c1ccc(-c2sc3c(c2CN(C)Cc2ccccc2)c(=O)n(-c2cccc(OC)c2)c(=O)n3Cc2c(F)cccc2F)cc1 | 20 nM | 
CCONC(=O)Nc1ccc(-c2sc3c(c2CN(C)Cc2ccccc2)c(=O)n(-c2ccccc2)c(=O)n3Cc2c(F)cccc2F)cc1 | 0.2 nM | 
COc1ccc(-c2sc3c(c2CN(C)Cc2ccccc2)c(=O)n(-c2ccccc2)c(=O)n3Cc2c(F)cccc2F)cc1 | 50 nM | 
COc1ccc(-c2sc3c(c2CN(C)Cc2ccccc2)c(=O)n(CC(C)C)c(=O)n3Cc2c(F)cccc2F)cc1 | 400 nM | 
COc1ccc(-c2sc3c(c2CN(C)Cc2ccccc2)c(=O)n(Cc2ccccc2)c(=O)n3Cc2c(F)cccc2F)cc1 | 400 nM | 
CC(C)ONC(=O)Nc1ccc(-c2sc3c(c2CN(C)Cc2ccccc2)c(=O)n(-c2ccccc2)c(=O)n3Cc2c(F)cccc2F)cc1 | 0.6 nM | 
CN(Cc1ccccc1)Cc1c(-c2ccc(NC(=O)NO)cc2)sc2c1c(=O)n(-c1ccccc1)c(=O)n2Cc1c(F)cccc1F | 0.4 nM | 
COc1ccc(-c2sc3c(c2CN(C)Cc2ccccc2)c(=O)n(-c2ccccc2Cl)c(=O)n3Cc2c(F)cccc2F)cc1 | 80 nM | 
COc1ccc(-c2sc3c(c2CN(C)Cc2ccccc2)c(=O)n(-c2ccc(Cl)cc2)c(=O)n3Cc2c(F)cccc2F)cc1 | 200 nM | 
COc1ccc(-c2sc3c(c2CN(C)Cc2ccccc2)c(=O)n(-c2cccc(Cl)c2)c(=O)n3Cc2c(F)cccc2F)cc1 | 200 nM | 
COc1cccc(-n2c(=O)c3c(CN(C)Cc4ccccc4)c(-c4ccc([N+](=O)[O-])cc4)sc3n(Cc3c(F)cccc3F)c2=O)c1 | 20 nM | 
CC(C)NC(=O)Nc1ccc(-c2sc3c(c2CN(C)Cc2ccccc2)c(=O)n(-c2ccccc2)c(=O)n3Cc2c(F)cccc2F)cc1 | 0.2 nM | 
COc1cccc(-n2c(=O)c3c(CN(C)Cc4ccccc4)c(-c4ccc(N)cc4)sc3n(Cc3c(F)cccc3F)c2=O)c1 | 1 nM | 
CN(Cc1ccccc1)Cc1c(-c2ccc(NC(=O)c3ccccc3)cc2)sc2c1c(=O)n(-c1ccccc1)c(=O)n2Cc1c(F)cccc1F | 1 nM | 
CC(C)C(=O)Nc1ccc(-c2sc3c(c2CN(C)Cc2ccccc2)c(=O)n(-c2ccccc2)c(=O)n3Cc2c(F)cccc2F)cc1 | 0.4 nM | 
COc1ccc(-c2sc3c(c2CN(C)Cc2ccccc2)c(=O)n(-c2ccc(OC)cc2)c(=O)n3Cc2c(F)cccc2F)cc1 | 30 nM | 
COc1cccc(-n2c(=O)c3c(CN(C)Cc4ccccc4)c(-c4ccc(NC(=O)C(C)C)cc4)sc3n(Cc3c(F)cccc3F)c2=O)c1 | 0.3 nM | 
COc1ccc(-c2sc3c(c2CN(C)Cc2ccccc2)c(=O)n(-c2ccccc2OC)c(=O)n3Cc2c(F)cccc2F)cc1 | 200 nM | 
COc1ccc(-c2sc3c(c2CN(C)Cc2ccccc2)c(=O)n(-c2cccc(OC)c2)c(=O)n3Cc2c(F)cccc2F)cc1 | 20 nM | 
CCNC(=O)Nc1ccc(-c2sc3c(c2CN(C)Cc2ccccc2)c(=O)n(-c2ccccc2)c(=O)n3Cc2c(F)cccc2F)cc1 |  | Cmax [2]: 63 nM; Tmax [3]: 3 h; AUC [4]: 0.27 µM·h
COc1ccc(-c2sc3c(c2CN(C)Cc2ccccc2)c(=O)n(C2CCCCC2)c(=O)n3Cc2c(F)cccc2F)cc1 | 700 nM | 
CONC(=O)Nc1ccc(-c2sc3c(c2CN(C)Cc2ccccc2)c(=O)n(-c2ccccc2)c(=O)n3Cc2c(F)cccc2F)cc1 [SUFUGOLIX] |  | LH concentration [5]: 0.74 mU ml-1; LH concentration [6]: 0.55 mU ml-1; LH concentration [7]: 0.76 mU ml-1; Cmax [2]: 210 nM; LH concentration [8]: 0.1 mU ml-1; LH concentration [9]: 0.71 mU ml-1; LH concentration [10]: 0.91 mU ml-1; LH concentration [11]: 0.37 mU ml-1; LH concentration [12]: 1.01 mU ml-1; LH concentration [13]: 0.18 mU ml-1; Tmax [3]: 6 h; LH concentration [14]: 0.25 mU ml-1; AUC [4]: 0.85 µM·h; LH concentration [15]: 0.13 mU ml-1; LH concentration [16]: 0.19 mU ml-1
